pIC50: −log10 of the molar value. Converted amounts (≈) assume the structure as drawn. The source made the active and inactive calls. The calls are words filed in the database; no cut-off is given here.
Tests used:
PANC-1 = test: Cytotoxicity against human PANC1 cells after 72 hrs by MTS assay; type: functional, cell-based; conditions: PANC-1, 72 h
How it was run: (§1)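 Cell proliferation of MCF-7, MDA-MB-231, AsPC1 and Panc-1 measured by MTS assay; IC50 in μM.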

MDA-MB-231 [1] = test: Cytotoxicity against human ER negative MDA-MB-231 cells after 72 hrs by MTS assay; type: functional, cell-based; conditions: MDA-MB-231, 72 h; how it was run: as §1
ASPC1 = test: Cytotoxicity against human AsPC1 cells after 72 hrs by MTS assay; type: functional, cell-based; conditions: ASPC1, 72 h; how it was run: as §1
MCF7 = test: Cytotoxicity against human ER positive MCF7 cells after 72 hrs by MTS assay; type: functional, cell-based; conditions: MCF7, 72 h; how it was run: as §1
MDA-MB-231 [2] = test: Antitumor activity against human ER negative MDA-MB-231 cells xenografted in nude mouse assessed as inhibition of tumor growth at 7.5 mg/kg, ip qd for 5 days; type: functional, organism-based; parameters: dose 7.5 mg/kg
How it was run: (§2)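 MDA-MB-231 xenografts in mice; tumor growth followed after intraperitoneal or oral dosing, doses as listed per line.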

MDA-MB-231 [3] = test: Antiproliferative activity against human ER negative MDA-MB-231 cells at 1 to 10 uM after 48 hrs by light microscopic analysis; type: functional, cell-based
How it was run: (§3)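 MDA-MB-231 cells treated 48 h at 1, 5 and 10 μM; cell morphology, growth and apoptotic features examined under light microscopy.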

[4] = molecular target: Signal transducer and activator of transcription 3 (Homo sapiens) (UniProt P40763); test: Inhibition of STAT3 in human ER negative MDA-MB-231 cells assessed as reduction of phosphorylated STAT3 at Tyr-705 level at 1 to 10 uM after 24 hrs by Western blot analysis; type: cell-based
How it was run: (§4)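 MDA-MB-231 cells treated with a series of doses for 24 h; total STAT3 and Tyr-705-phosphorylated STAT3 detected by Western blot.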

MDA-MB-231 [5] = test: Antiproliferative activity against human ER negative MDA-MB-231 cells at 10 to 20 uM after 24 hrs by MTT assay; type: functional, cell-based
How it was run: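 MDA-MB-231 cells exposed 24 h; proliferation read by MTT assay.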

[6] = molecular target: Signal transducer and activator of transcription 3 (Homo sapiens) (UniProt P40763); test: Inhibition of STAT3 promoter activity in human ER negative MDA-MB-231 cells after 24 hrs by dual luciferase reporter assay; type: cell-based
How it was run: (§5)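 MDA-MB-231 cells pretreated 24 h at various concentrations, then transiently transfected with pSTAT3-Luc vector; STAT3 promoter activity by dual luciferase reporter assay, expressed relative to control.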

MDA-MB-231 [7] = test: Induction of morphological changes in human ER negative MDA-MB-231 cells at 1 to 10 uM after 48 hrs by light microscopic analysis; type: functional, cell-based; how it was run: as §3
[8] = molecular target: Signal transducer and activator of transcription 3 (Homo sapiens) (UniProt P40763); test: Inhibition of STAT3 promoter activity in human ER negative MDA-MB-231 cells at 10 uM after 24 hrs by dual luciferase reporter assay; type: cell-based; how it was run: as §5
MDA-MB-231 [9] = test: Induction of apoptosis in human ER negative MDA-MB-231 cells assessed as cleavage of caspase-3 after 48 hrs; type: functional, cell-based
[10] = molecular target: Signal transducer and activator of transcription 3 (Homo sapiens) (UniProt P40763); test: Inhibition of STAT3 promoter activity in human ER negative MDA-MB-231 cells at 20 uM after 24 hrs by dual luciferase reporter assay; type: cell-based; how it was run: as §5
MDA-MB-231 [11] = test: Induction of apoptosis in human ER negative MDA-MB-231 cells assessed as cleavage of caspase-3 at 1 to 10 uM after 48 hrs; type: functional, cell-based
MDA-MB-231 [12] = test: Induction of apoptosis in human ER negative MDA-MB-231 cells using annexin-V staining at 1 to 10 uM after 48 hrs by flow cytometry; type: functional, cell-based
How it was run: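 Apoptosis in MDA-MB-231 cells measured by annexin V staining with flow cytometry across a dose range.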

MDA-MB-231 [13] = test: Antitumor activity against human ER negative MDA-MB-231 cells xenografted in nude mouse assessed as inhibition of tumor growth at 25 mg/kg, po qd for 5 days; type: functional, organism-based; parameters: dose 25 mg/kg; how it was run: as §2
MDA-MB-231 [14] = test: Induction of apoptosis in human ER negative MDA-MB-231 cells assessed as down regulation of cycline D1 at 1 to 10 uM after 48 hrs; type: functional, cell-based
[15] = molecular target: Signal transducer and activator of transcription 3 (Homo sapiens) (UniProt P40763); test: Inhibition of STAT3 in human ER negative MDA-MB-231 cells assessed as reduction of total STAT3 level at 1 to 10 uM after 24 hrs by Western blot analysis; type: cell-based; how it was run: as §4
MDA-MB-231 [16] = test: Induction of apoptosis in human ER negative MDA-MB-231 cells at 1 to 10 uM after 48 hrs by light microscopic analysis; type: functional, cell-based; how it was run: as §3
[17] = Solubility of the compound in water; type: physicochemical
MDA-MB-231 [18] = test: Antitumor activity against human ER negative MDA-MB-231 cells xenografted in nude mouse assessed as inhibition of tumor growth at 12.5 mg/kg, ip qd for 5 days; type: functional, organism-based; parameters: dose 12.5 mg/kg; how it was run: as §2
MDA-MB-231 [19] = test: Antitumor activity against human ER negative MDA-MB-231 cells xenografted in nude mouse assessed as inhibition of tumor growth at 75 mg/kg, po qd for 5 days; type: functional, organism-based; parameters: dose 75 mg/kg; how it was run: as §2

Signal transducer and activator of transcription 3 (Homo sapiens), sequence (P40763 whole entry): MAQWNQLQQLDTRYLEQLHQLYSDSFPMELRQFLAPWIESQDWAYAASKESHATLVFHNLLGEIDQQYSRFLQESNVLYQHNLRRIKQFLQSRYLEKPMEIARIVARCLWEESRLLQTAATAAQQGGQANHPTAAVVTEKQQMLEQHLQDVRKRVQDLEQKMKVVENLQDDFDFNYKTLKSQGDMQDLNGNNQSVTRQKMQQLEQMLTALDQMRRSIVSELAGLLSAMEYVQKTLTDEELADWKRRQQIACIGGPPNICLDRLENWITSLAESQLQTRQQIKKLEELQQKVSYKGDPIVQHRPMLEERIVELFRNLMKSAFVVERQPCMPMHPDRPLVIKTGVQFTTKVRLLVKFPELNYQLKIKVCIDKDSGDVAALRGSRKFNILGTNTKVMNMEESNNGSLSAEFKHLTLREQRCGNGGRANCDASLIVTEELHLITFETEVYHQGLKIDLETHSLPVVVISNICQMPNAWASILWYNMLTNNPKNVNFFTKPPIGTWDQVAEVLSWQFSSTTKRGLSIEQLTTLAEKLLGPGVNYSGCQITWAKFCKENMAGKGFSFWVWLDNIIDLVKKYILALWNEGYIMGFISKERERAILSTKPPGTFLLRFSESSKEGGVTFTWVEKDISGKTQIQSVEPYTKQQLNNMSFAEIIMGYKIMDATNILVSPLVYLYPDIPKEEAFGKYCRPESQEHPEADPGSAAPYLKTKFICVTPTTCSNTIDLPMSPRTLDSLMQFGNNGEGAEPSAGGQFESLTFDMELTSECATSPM

In the case of NCCCOc1ccc(Cl)cc1C(=O)Nc1ccc([N+](=O)[O-])cc1Cl, the pIC50 (PANC-1) was 5.51, the pIC50 (MDA-MB-231 [1]) was 5.58 and the pIC50 (ASPC1) was 5.38. For the same molecule, the pIC50 (MCF7) was 5.51.

In the case of O=C(Nc1ccc([N+](=O)[O-])cc1Cl)c1cc(Cl)ccc1OCCF, the pIC50 (MDA-MB-231 [1]) was < 5.00 and the pIC50 (MCF7) was < 5.00.

For CC(=O)Nc1ccc(NC(=O)c2cc(Cl)ccc2OC2CCNCC2)c(Cl)c1, the pIC50 (MDA-MB-231 [1]) was 5.23 and the pIC50 (MCF7) was < 5.00.

O=C(Nc1ccc([N+](=O)[O-])cc1Cl)c1cc(Cl)ccc1OC1CCNCC1 [listing 1 of 2 here] gave a pIC50 (PANC-1) of 6.27, a pIC50 (MDA-MB-231 [1]) of 6.54 and a pIC50 (ASPC1) of 5.56. For the same molecule, the pIC50 (MCF7) was 6.60.

In the case of NCCOc1ccc(Cl)cc1C(=O)Nc1ccc([N+](=O)[O-])cc1Cl, the TGI (MDA-MB-231 [2]) was “Active”, the Activity (MDA-MB-231 [3]) was “Active” and the pIC50 (PANC-1) was 5.97. The inhibition [4] was “Active”, the Activity (MDA-MB-231 [5]) was “Active” and the Activity [6] was “Active”. For the same molecule, the inhibition [6] was “Dose-dependent effect”, the Activity (MDA-MB-231 [7]) was “Active” and the inhibition [8] was 32%. The pIC50 (MDA-MB-231 [1]) was 5.79, the pIC50 (ASPC1) was 5.72 and the Activity (MDA-MB-231 [9]) was “Dose-dependent effect”. The inhibition [10] was 62%, the Activity (MDA-MB-231 [11]) was “Active” and the Activity (MDA-MB-231 [12]) was “Active”. For the same molecule, the TGI (MDA-MB-231 [13]) was “Active”, the Activity (MDA-MB-231 [14]) was “Active” and the pIC50 (MCF7) was 6.04. The inhibition [15] was “Active” and the Activity (MDA-MB-231 [16]) was “Active”.

With O=C(Nc1ccc([N+](=O)[O-])cc1Cl)c1cc(Cl)ccc1OCCN1CCOCC1 the pIC50 (PANC-1) was < 5.00, the pIC50 (MDA-MB-231 [1]) was 4.74 and the pIC50 (ASPC1) was 4.14. For the same molecule, the pIC50 (MCF7) was 5.01.

For NCCCCCOc1ccc(Cl)cc1C(=O)Nc1ccc([N+](=O)[O-])cc1Cl, the pIC50 (PANC-1) was 5.33, the pIC50 (MDA-MB-231 [1]) was 5.51 and the pIC50 (ASPC1) was 5.68. The pIC50 (MCF7) was 5.46.

For O=C(Nc1ccc([N+](=O)[O-])cc1Cl)c1cc(Cl)ccc1O [NICLOSAMIDE], the solubility ([17]; water, read-out: solubility) was 0.23 µg/mL (≈ 0.703 µM), the Activity (MDA-MB-231 [3]) was “Active” and the pIC50 (PANC-1) was 5.76. The inhibition [4] was “Active”, the Activity (MDA-MB-231 [5]) was “Active” and the Activity [6] was “Active”. The Activity (MDA-MB-231 [7]) was “Active”, the inhibition [8] was “Active” and the pIC50 (MDA-MB-231 [1]) was 6.10. For the same molecule, the pIC50 (ASPC1) was 5.83, the Activity (MDA-MB-231 [9]) was “Dose-dependent effect” and the inhibition [10] was “Active”. The TGI (MDA-MB-231 [18]) was “Active”, the pIC50 (MCF7) was 5.97 and the inhibition [15] was “Active”. The Activity (MDA-MB-231 [16]) was “Active” and the TGI (MDA-MB-231 [19]) was “Active”.

Cl.O=C(Nc1ccc([N+](=O)[O-])cc1Cl)c1cc(Cl)ccc1OC1CCNCC1 gave a solubility ([17]; buffer) of 248 µg/mL.

With CN1CCC(Oc2ccc(Cl)cc2C(=O)Nc2ccc([N+](=O)[O-])cc2Cl)CC1 the pIC50 (PANC-1) was < 5.00, the pIC50 (MDA-MB-231 [1]) was 5.57 and the pIC50 (ASPC1) was 5.45. It also gave a pIC50 (MCF7) of 5.39.

With O=C(Nc1ccc([N+](=O)[O-])cc1Cl)c1cc(Cl)ccc1OCCN1CCNCC1 the pIC50 (MDA-MB-231 [1]) was 5.06 and the pIC50 (MCF7) was 4.91.

In the case of NCCCCOc1ccc(Cl)cc1C(=O)Nc1ccc([N+](=O)[O-])cc1Cl, the pIC50 (PANC-1) was < 5.00, the pIC50 (MDA-MB-231 [1]) was 5.63 and the pIC50 (ASPC1) was 5.13. For the same molecule, the pIC50 (MCF7) was 5.43.

For CN1CCN(CCOc2ccc(Cl)cc2C(=O)Nc2ccc([N+](=O)[O-])cc2Cl)CC1, the pIC50 (MDA-MB-231 [1]) was < 5.00 and the pIC50 (MCF7) was < 5.00.

For NCCOCCOc1ccc(Cl)cc1C(=O)Nc1ccc([N+](=O)[O-])cc1Cl, the pIC50 (PANC-1) was < 5.00, the pIC50 (MDA-MB-231 [1]) was 5.28 and the pIC50 (ASPC1) was < 5.00. The pIC50 (MCF7) was 5.03.

In the case of CS(=O)(=O)Nc1ccc(NC(=O)c2cc(Cl)ccc2OC2CCNCC2)c(Cl)c1, the pIC50 (MDA-MB-231 [1]) was < 5.00 and the pIC50 (MCF7) was < 5.00.

In the case of CN(C)CCOc1ccc(Cl)cc1C(=O)Nc1ccc([N+](=O)[O-])cc1Cl, the pIC50 (MDA-MB-231 [1]) was < 5.00 and the pIC50 (MCF7) was < 5.00.

For O=C(Nc1ccc([N+](=O)[O-])cc1Cl)c1cc(Cl)ccc1OCCN1CCCCC1, the pIC50 (MDA-MB-231 [1]) was < 5.00 and the pIC50 (MCF7) was < 5.00.

With O=C(Nc1ccc([N+](=O)[O-])cc1Cl)c1cc(Cl)ccc1OC1CCNCC1 [listing 2 of 2 here] the Activity (MDA-MB-231 [3]) was “Active”, the Activity (MDA-MB-231 [7]) was “Active” and the Activity (MDA-MB-231 [16]) was “Active”.
